What was measured:
Type in all cases: ADME
Cytochrome P450 3A4 [1] = target: T1, Cytochrome P450 3A4 (Homo sapiens, UniProt P08684); assay: Binding affinity to C-terminal His-tagged wild type CYP3A4 (unknown origin) expressed in Escherichia coli assessed as spectral changes by spectrophotometric analysis relative to control
Procedure, shortened: (§1)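 Spectrophotometric titration of purified enzyme with small aliquots of ligand in DMSO (final solvent ≤2%) in 50 mM phosphate, pH 7.4, 20% glycerol, 1 mM dithiothreitol; spectra recorded at room temperature and spectral dissociation constant Ks derived from absorbance change vs ligand concentration.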

Cytochrome P450 3A4 [2] = target: T2, Cytochrome P450 3A4 (Homo sapiens, UniProt P08684, S119A); assay: Binding affinity to CYP3A4 (3-22)-deleted S119A mutant (unknown origin) expressed in Escherichia coli by stopped flow assay
Cytochrome P450 3A4 [3] = target: T1, Cytochrome P450 3A4; assay: Inhibition of C-terminal His-tagged wild type CYP3A4 (unknown origin)-mediated hydroxylation of 7-benzyloxy-4-trifluoromethylcoumarin expressed in Escherichia coli after 5 mins by fluorimetric analysis
Procedure, shortened: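 Reconstituted system at room temperature: CYP3A4 (0.3 μM) with rat CPR (0.6 μM) in 25 mM phosphate, pH 7.4, 3 mM MgCl2, preincubated 5 min with inhibitor with or without 100 μM NADPH, then 50 μM BFC added.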

Cytochrome P450 3A4 [4] = target: T1, Cytochrome P450 3A4; assay: Binding affinity to C-terminal His-tagged wild type CYP3A4 (unknown origin)-bromoergocryptine complex expressed in Escherichia coli by spectrophotometric analysis; conditions: read-out: Ks
Cytochrome P450 3A4 [5] = target: T1, Cytochrome P450 3A4; assay: Binding affinity to C-terminal His-tagged wild type CYP3A4 (unknown origin) expressed in Escherichia coli assessed as rate constant of fast phase of reaction by stopped flow assay
Cytochrome P450 3A4 [6] = target: T2, Cytochrome P450 3A4; assay: Binding affinity to CYP3A4 (3-22)-deleted S119A mutant (unknown origin) expressed in Escherichia coli by spectrophotometric analysis; conditions: read-out: Ks; procedure, shortened: as §1
Cytochrome P450 3A4 [7] = target: T2, Cytochrome P450 3A4; assay: Binding affinity to CYP3A4 (3-22)-deleted S119A mutant (unknown origin) expressed in Escherichia coli assessed as increase in melting temperature by spectrophotometric analysis (reference value: 53.5 +/- 0.1 degC)
Cytochrome P450 3A4 [8] = target: T1, Cytochrome P450 3A4; assay: Ratio of compound binding constant to ritonavir binding constant for C-terminal His-tagged wild type CYP3A4 (unknown origin)
Cytochrome P450 3A4 [9] = target: T1, Cytochrome P450 3A4; assay: Binding affinity to C-terminal His-tagged wild type CYP3A4 (unknown origin) expressed in Escherichia coli by spectrophotometric analysis; conditions: read-out: Ks; procedure, shortened: as §1
Cytochrome P450 3A4 [10] = target: T1, Cytochrome P450 3A4; assay: Binding affinity to C-terminal His-tagged wild type CYP3A4 (unknown origin) expressed in Escherichia coli assessed as increase in melting temperature by spectrophotometric analysis (reference value: 52.1 +/- 0.1 degC)
Cytochrome P450 3A4 [11] = target: T1, Cytochrome P450 3A4; assay: Ratio of ritonavir Ks to compound Ks for C-terminal His-tagged wild type CYP3A4 (unknown origin)
CYP3A4 = CYP3A4 (Homo sapiens, UniProt P08684); assay: Ratio of ritonavir IC50 to compound IC50 for C-terminal His-tagged wild type CYP3A4 (unknown origin); conditions: read-out: Ratio IC50
Sequence of CYP3A4 (P08684 whole entry): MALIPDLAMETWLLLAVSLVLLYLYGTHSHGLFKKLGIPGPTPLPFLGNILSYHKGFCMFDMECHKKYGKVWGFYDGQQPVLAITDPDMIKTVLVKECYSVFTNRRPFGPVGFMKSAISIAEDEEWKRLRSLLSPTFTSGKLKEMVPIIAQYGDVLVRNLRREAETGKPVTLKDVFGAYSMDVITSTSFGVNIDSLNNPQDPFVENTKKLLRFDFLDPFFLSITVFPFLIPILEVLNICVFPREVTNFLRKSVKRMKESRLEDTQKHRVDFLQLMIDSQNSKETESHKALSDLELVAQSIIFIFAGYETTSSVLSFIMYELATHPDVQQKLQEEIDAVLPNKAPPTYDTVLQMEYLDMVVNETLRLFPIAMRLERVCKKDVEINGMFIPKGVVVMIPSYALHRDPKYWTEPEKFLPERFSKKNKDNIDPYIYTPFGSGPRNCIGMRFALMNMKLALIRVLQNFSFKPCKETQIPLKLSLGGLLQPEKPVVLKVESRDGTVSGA

T2 sequence (P08684 2-503 S119A limits assumed): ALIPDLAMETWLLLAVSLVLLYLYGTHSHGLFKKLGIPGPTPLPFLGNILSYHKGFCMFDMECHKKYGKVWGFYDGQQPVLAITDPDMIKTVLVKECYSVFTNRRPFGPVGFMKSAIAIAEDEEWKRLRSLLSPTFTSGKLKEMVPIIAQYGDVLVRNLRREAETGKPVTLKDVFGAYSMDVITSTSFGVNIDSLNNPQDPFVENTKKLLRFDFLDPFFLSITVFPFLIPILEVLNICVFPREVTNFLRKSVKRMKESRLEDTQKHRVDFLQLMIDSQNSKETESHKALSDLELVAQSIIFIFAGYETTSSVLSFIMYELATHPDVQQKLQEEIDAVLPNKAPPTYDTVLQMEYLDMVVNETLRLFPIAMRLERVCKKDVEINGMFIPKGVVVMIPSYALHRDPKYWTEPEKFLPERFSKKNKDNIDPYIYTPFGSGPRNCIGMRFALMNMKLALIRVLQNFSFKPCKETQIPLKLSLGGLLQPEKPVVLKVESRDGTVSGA
T1 sequence (P08684 whole entry): as the sequence (P08684 whole entry) above

Activity (Cytochrome P450 3A4 [1])	K (Cytochrome P450 3A4 [2]) [s⁻¹]	IC50 (Cytochrome P450 3A4 [3]) [nM]	Kd (Cytochrome P450 3A4 [4]) [nM]	K (Cytochrome P450 3A4 [5]) [s⁻¹]	Kd (Cytochrome P450 3A4 [6]) [nM]	Tm (Cytochrome P450 3A4 [7]) [°C]	Ratio (Cytochrome P450 3A4 [8])	Kd (Cytochrome P450 3A4 [9]) [nM]	Tm (Cytochrome P450 3A4 [10]) [°C]	Ratio (Cytochrome P450 3A4 [11])	Structure (SMILES)	selectivity ratio (CYP3A4)
Active	0.32	130	5	7	65	55.6	5	25	57.2	2	CC(C)c1nc(CN(C)C(=O)N[C@H](C(=O)N[C@H](CC[C@H](Cc2ccccc2)NC(=O)OCc2cccnc2)Cc2ccccc2)C(C)C)cs1	
60%	0.2	3400		2.2	970	53.2		570	54.8		CC(C)c1nc(CN(C)C(=O)N[C@H](C(=O)N[C@H](CC[C@H](Cc2ccccc2)NC(=O)OCc2cnco2)Cc2ccccc2)C(C)C)cs1	
Not Active	0.17	280		1.9	67	55.5		22	56.5	2	CC(C)c1nc(CN(C)C(=O)N[C@H](C(=O)N[C@H](CC[C@H](Cc2ccccc2)NC(=O)OCc2cnc[nH]2)Cc2ccccc2)C(C)C)cs1	2
